Reference: article PMC4161282 (Bioconjugate chemistry, 2013)
Converted amounts (≈) assume the structure as drawn. “And” between values parts separate entries of the source, which are not always exact repeats. Identical values can stand only once.

Experiments:
[1] = Effect of catalyst concentration on kobs, oxime ligation of citral with 1; settings: citral 30 µM, 1 100 µM
[2] = Kinetic analysis of oxime ligation between 2-pentanone and aminooxy-dansyl 1; settings: for kobs: 2-pentanone 5.0 mM, 1 150 µM; for kobs/kobs(aniline): vs 100 mM aniline
GFP-aldehyde 4a = GFP-aldehyde 4a (Aequorea victoria, UniProt P42212); test: Kinetic analysis of protein labeling via oxime ligation; settings: catalyst 100 mM, 4a 10 µM, 1 50 µM
immobilized GFP = immobilized GFP (Aequorea victoria, UniProt P42212); test: Kinetic analysis of hydrazone-oxime exchange; settings: catalyst 100 mM, aminooxy fluorophore 5 1 mM
Aldehyde-GFP 4a = Aldehyde-GFP 4a (Aequorea victoria, UniProt P42212); test: Immobilization of aldehyde-GFP 4a from crude cell lysate onto hydrazide beads; settings: catalyst 100 mM
DHFR^2 M174pAcF = test: PEGylation of ketone-containing protein with aminooxy-PEG 12; settings: catalyst 100 mM, protein 7 µM, aminooxy-PEG 5 mM, pH 7, rt
[3] = Approximate solubility in phosphate buffer; settings: for solubility: phosphate buffer, pH 7, aqueous buffer
[4] = Catalyst screening: oxime ligation of citral with aminooxy-dansyl 1; settings: catalyst 25 mM; for kobs / kobs/kobs(aniline) / t1/2: citral 50 µM; for kobs: aminooxy-dansyl 1 100 µM, PB pH 7.0, rt; for kobs/kobs(aniline) / t1/2: 1 100 µM; for catalytic efficiency compared with aniline: screening
aldehyde-CNTF 9 = molecular target: T1, aldehyde-CNTF 9 (Homo sapiens, UniProt P26441); test: Rate analysis of coupling between aldehyde-CNTF 9 and aminooxy 5; settings: catalyst 80 mM, 9 50 µM, 5 600 µM, 5 min
T1 sequence (P26441 1-200): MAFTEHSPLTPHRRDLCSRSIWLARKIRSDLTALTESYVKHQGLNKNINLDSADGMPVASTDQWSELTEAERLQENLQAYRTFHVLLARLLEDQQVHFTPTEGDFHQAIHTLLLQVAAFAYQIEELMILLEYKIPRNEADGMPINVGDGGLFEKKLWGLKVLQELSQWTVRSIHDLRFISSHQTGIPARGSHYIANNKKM
Method in brief: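 Run at rt and started by adding aldehyde-bearing CNTF (stock 60 µM in 50 mM Tris-HCl, pH 7.5). Aliquots were taken every 5 min into SDS loading buffer and flash-frozen in liquid nitrogen. Samples were heated at 98 °C for 4 min, then analysed by SDS-PAGE.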

[5] = phosphate buffer (0.1 M), pH 7.0, rt

SMILES	kobs ([1]; catalyst 25 mM) [M⁻¹ s⁻¹]	kobs/[cat.] ([1]; catalyst 25 mM) [ms^−1 M^−2]	kobs ([1]; catalyst 35 mM) [M⁻¹ s⁻¹]	kobs/[cat.] ([1]; catalyst 35 mM) [ms^−1 M^−2]	kobs ([1]; catalyst 42 mM) [M⁻¹ s⁻¹]	kobs/[cat.] ([1]; catalyst 42 mM) [ms^−1 M^−2]	kobs/[cat.] ([1]; catalyst 50 mM) [ms^−1 M^−2]	Approximate Solubility [3, 5]	kobs [4] [M⁻¹ s⁻¹]	kobs/kobs(aniline) [4]	catalytic efficiency compared with aniline [4]	t1/2 [4] [min]	other results
Nc1ccccc1 [Aniline, aniline, reference compound]	24.3 ± 0.2	0.97	33.5 ± 0.2	0.96	36.9 ± 0.3	0.88	0.97	100 mM	24.4 ± 0.5	–	–	–	kobs ([1]; catalyst 50 mM): 48.6 ± 0.2 M⁻¹ s⁻¹; kobs ([1]; catalyst 50 mM, listed as aniline): 48.9 M⁻¹ s⁻¹ and 48.6 M⁻¹ s⁻¹; kobs ([2]; catalyst 100 mM): 0.082 M⁻¹ s⁻¹ and 0.082 ± 0.0007 M⁻¹ s⁻¹; extent of reaction (labeling) in about 90 s (GFP-aldehyde 4a): < 7%; kobs (GFP-aldehyde 4a): 10.3 M⁻¹ s⁻¹; kobs of immobilized protein release (immobilized GFP): 0.0159 h⁻¹; time to complete immobilization (Aldehyde-GFP 4a): less than 45 min; effect on PEGylation reaction rate (DHFR^2 M174pAcF): did not have a significant effect on the reaction rate; solubility ([3]; Approximate Solubility, phosphate buffer (0.1 M), pH 7.0, rt): ~100 mM (≈ 9310 µg/mL)
Nc1cccc(O)c1 [m-Aminophenol, m-aminophenol]	–	–	–	–	–	–	–	–	23.9 ± 0.5	0.98	–	–	–
Nc1cccc(N)c1 [m-Phenylene-diamine, m-phenylenediamine]	38.7 ± 0.1	1.55	58.3 ± 0.3	1.66	65.6 ± 0.6	1.56	1.56	–	–	–	–	–	kobs ([1]; catalyst 50 mM, listed as mPDA): 78.2 ± 0.7 M⁻¹ s⁻¹; kobs ([2]; catalyst 100 mM, listed as mPDA): 0.20 ± 0.0016 M⁻¹ s⁻¹; kobs/kobs(aniline) ([2]; catalyst 100 mM): 2.41; kobs ([2]; catalyst 300 mM): 0.36 ± 0.0042 M⁻¹ s⁻¹; kobs/kobs(aniline) ([2]; catalyst 300 mM): 4.45; kobs ([2]; catalyst 500 mM): 0.73 ± 0.0071 M⁻¹ s⁻¹; kobs/kobs(aniline) ([2]; catalyst 500 mM): 8.89; kobs ([2]; catalyst 700 mM): 1.17 ± 0.013 M⁻¹ s⁻¹; kobs/kobs(aniline) ([2]; catalyst 700 mM): 14.3; kobs ([2]; catalyst 900 mM): 1.69 ± 0.022 M⁻¹ s⁻¹; kobs/kobs(aniline) ([2]; catalyst 900 mM): 20.7; extent of protein labeling (Coomassie gel) (aldehyde-CNTF 9): almost all of the protein was labeled
Nc1ccccc1C(=O)O [o-Aminobenzoic acid, o-aminobenzoic acid]	–	–	–	–	–	–	–	–	24.8 ± 0.8	1.01	equal to or less efficient than aniline	–	solubility [3]: > 2000 mM
Nc1ccccc1N [o-Phenylene-diamine, o-phenylenediamine]	–	–	–	–	–	–	–	very soluble (>1 M)	18.1 ± 0.3	0.74	equal to or less efficient than aniline	7.47	–
Nc1ccc(N)cc1 [p-Phenylene-diamine, p-phenylenediamine]	–	–	–	–	–	–	–	very soluble (>1 M)	29.2 ± 0.7	1.20	more efficient compared with aniline	4.63	–
